Where a SMILES comes first, the peptide text is derived from it. The star is where a group is joined. X2 = CC1(C)N(O)C(c2ccc(OCC(=O)*)cc2)=[N+]([O-])C1(C)C; X1 = CC1(C)N(O)C(c2ccc(OCCN*)cc2)=[N+]([O-])C1(C)C
Experiments:
[1] = Aqueous stability assessed as decomposition time at pH 7.4; assay type: physicochemical; conditions: buffer
Method in brief: (§1)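 Each sample dissolved in aqueous solution at pH 2.0, 7.4 or 11.5 (final 10^-2 mM) and held at room temperature for up to 200 h. Decomposition followed by TLC (CHCl3/CH3OH, 20:1). Value is the time at which decomposition appeared.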

[2] = Aqueous stability assessed as decomposition time at pH 2.0; assay type: physicochemical; conditions: buffer; method in brief: as §1
Aorta [3] = assay: Nitric oxide radical scavenging activity in rat aortic strip assessed as inhibition of acetylcholine-induced vasorelaxation at 10 uM; assay type: functional, tissue-based
Aorta [4] = assay: Nitric oxide radical scavenging activity in rat aortic strip assessed as inhibition of acetylcholine-induced vasorelaxation at 100 uM; assay type: functional, tissue-based
[5] = Aqueous stability assessed as decomposition time at pH 11.5; assay type: physicochemical; conditions: buffer; method in brief: as §1
Aorta [6] = assay: Nitric oxide radical scavenging activity in rat aortic strip assessed as inhibition of acetylcholine-induced vasorelaxation at 1 uM; assay type: functional, tissue-based
Blood [7] = assay: Inhibition of 1 uM platelet activating factor-induced platelet aggregation in rabbit blood; assay type: functional, Oryctolagus cuniculus
Method in brief: (§2)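 Platelet-rich plasma made by centrifuging normal rabbit blood anticoagulated with sodium citrate (3.8% final). Platelets adjusted to 2×10^5/µl with autologous plasma. Aggregation induced by PAF or ADP (final 10^-5–10^-7 M) and read by turbidimetry in an aggregometer. Maximal aggregation rate (Am%) taken as peak height of the curve.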

Rattus norvegicus [8] = assay: Antithrombotic activity in Wistar rat assessed as dry thrombus weight at 5 umol/kg
Blood [9] = assay: Inhibition of 10 uM adenosine diphosphate-induced platelet aggregation in rabbit blood; assay type: functional, Oryctolagus cuniculus; method in brief: as §2
Rattus norvegicus [10] = assay: Antithrombotic activity in Wistar rat assessed as wet thrombus weight at 5 umol/kg; assay type: functional
Method in brief: (§3)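 Male Wistar rats (250–300 g) anesthetized with pentobarbital sodium (80.0 mg/kg, ip). The right carotid artery and left jugular vein were cannulated via a polyethylene tube containing a thread, filled with NS or compound dissolved in NS (vehicle NS). Blood shunted 15 min. The thread was weighed wet, then after 2 weeks in a desiccator weighed dry. n = 10, ANOVA.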

Blood [11] = assay: Inhibition of 1 uM adenosine diphosphate-induced platelet aggregation in rabbit blood; assay type: functional, Oryctolagus cuniculus; method in brief: as §2
Blood [12] = assay: Inhibition of 10 uM platelet activating factor-induced platelet aggregation in rabbit blood; assay type: functional, Oryctolagus cuniculus; method in brief: as §2
Blood [13] = assay: Inhibition of 0.1 uM adenosine diphosphate-induced platelet aggregation in rabbit blood; assay type: functional, Oryctolagus cuniculus; method in brief: as §2
Blood [14] = assay: Inhibition of 0.1 uM platelet activating factor-induced platelet aggregation in rabbit blood; assay type: functional, Oryctolagus cuniculus; method in brief: as §2
Plasma = assay: Thrombolytic activity in rabbit plasma assessed as euglobulin clot lysis time at 4.5 uM; assay type: functional, Oryctolagus cuniculus
Method in brief: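 Rabbit plasma diluted 1:20 in water and precipitated at pH 5.7 with 0.25% acetic acid for 30 min at 4 °C. Centrifuged at 2000g for 15 min. […] Sample added and time to clot lysis recorded.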

Oryctolagus cuniculus = species: Oryctolagus cuniculus; assay: Thrombolytic activity against rabbit fibrinogen assessed as fibrinogen lysis area at 4.5 uM
Method in brief: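 Equal volumes of 0.3% rabbit fibrinogen and 0.95% agarose in 50 mM sodium barbiturate buffer (pH 7.8), coagulated with thrombin (100 IU/mL). After 30 min at 4 °C, 5 mm wells were punched and 30 µl of sample in NS added per well. Plates incubated and lysis area measured in mm². ANOVA.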

Rattus norvegicus [15] = assay: Thrombolytic activity in Wistar rat assessed as reduction in thrombus weight at 10 umol/kg; assay type: functional
Method in brief: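 Male Wistar rats (200–300 g) anesthetized with pentobarbital sodium (80.0 mg/kg, ip). A steel helix was left 15 min in 1.0 ml carotid artery blood, and the helix with thrombus was weighed. It was placed in a polyethylene tube filled with heparin sodium (50 IU/ml NS) inserted into the left jugular vein. Heparin was injected, then compound dissolved in NS. Read-out is reduction in thrombus weight.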

PC-12 [16] = assay: Radical scavenging activity in rat PC12 cells assessed as inhibition of hydrogen peroxide radical-induced cell damage by MTT assay; assay type: functional, cell-based
Method in brief: (§4)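 PC12 cells grown in DMEM with 10% heat-inactivated horse serum, 5% FBS and 1.0 mM pyruvate at 37 °C, 5% CO2. Seeded at 20,000 cells/well on poly-L-lysine and attached 24 h. Pretreated 1 h with 12.5–200 µM compound. Damage induced by SNP 2 mM for 2 h (NO), H2O2 1 mM for 1 h, or H2O2 1 mM/Fe(II) 30 µM for 1 h (·OH). Media replaced, cells incubated 14 h, survival measured by MTT.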

PC-12 [17] = assay: Radical scavenging activity in rat PC12 cells assessed as inhibition of nitric oxide radical-induced cell damage by MTT assay; assay type: functional, cell-based; method in brief: as §4
PC-12 [18] = assay: Radical scavenging activity in rat PC12 cells assessed as inhibition of hydroxyl radical-induced cell damage by MTT assay; assay type: functional, cell-based; method in brief: as §4
Rattus norvegicus [19] = assay: Antithrombotic activity in Wistar rat assessed as wet thrombus weight at 20 mg/kg; assay type: functional; method in brief: as §3
Rattus norvegicus [20] = assay: Antithrombotic activity in Wistar rat assessed as dry thrombus weight at 20 mg/kg; assay type: functional; method in brief: as §3

SMILES	Time [1] [h]	Time [2] [h]	inhibition (Aorta [3]) [%]	inhibition (Aorta [4]) [%]	Time [5] [h]	inhibition (Aorta [6]) [%]	inhibition (INH) (Blood [7]) [%]	dry thrombus weight (Rattus norvegicus [8]) [mg]	inhibition (INH) (Blood [9]) [%]	Activity (Rattus norvegicus [10]) [mg]	inhibition (INH) (Blood [11]) [%]	inhibition (INH) (Blood [12]) [%]	inhibition (INH) (Blood [13]) [%]	inhibition (INH) (Blood [14]) [%]	also measured
CC1(C)N(O)C(c2cccnc2)=[N+]([O-])C1(C)C	30	15	16.6	48.6	18	1.7	–	–	–	–	–	–	–	–	–
CC1(C)N(O)C(c2ccc([N+](=O)[O-])cc2)=[N+]([O-])C1(C)C	> 200	> 200	71.3	98	> 200	–	–	–	–	–	–	–	–	–	–
N=C(N)NCCC[C@H](N)C(=O)NCC(=O)N[C@@H](CC(=O)O)C(=O)N[C@@H](CO)C(=O)O	–	–	4.3	8.9	–	2.9	36.47	4.22	51.5	27.9	39.62	53.69	16.6	22.03	–
CC(C)[C@H](NC(=O)[C@H](CC(=O)O)NC(=O)CNC(=O)[C@@H](N)CCCNC(=N)N)C(=O)O (H-RGDV-OH)	–	–	7.6	10.5	–	5.3	34.84	4.43	49.78	28.6	33.41	52.07	12.65	20.01	–
CC1(C)N(O)C(c2ccccc2)=[N+]([O-])C1(C)C	> 200	> 200	62.7	81.9	> 200	9.8	–	–	–	–	–	–	–	–	–
CC1(C)N(O)C(CCl)=[N+]([O-])C1(C)C	18	2	7.7	25	2.5	1.6	–	–	–	–	–	–	–	–	–
CC1(C)N(O)C=[N+]([O-])C1(C)C	18	2	8.6	31.2	2.5	1.7	–	–	–	–	–	–	–	–	–
C[C@H](NC(=O)[C@@H]1CCCN1)C(=O)N[C@@H](CCCCN)C(=O)O (H-Pro-Ala-Lys-OH)	–	–	6.1	9.5	–	4.5	–	–	–	–	–	–	–	–	Time (Plasma): 101.6 min; Activity (Oryctolagus cuniculus): 214 mm2; Activity (Rattus norvegicus [15]): 24.11 mg
CC1(C)N(O)C(c2ccc(OCC(=O)O)cc2)=[N+]([O-])C1(C)C	> 200	> 200	72.4	99	> 200	25.3	51.4	6.67	51.98	38.76	50.65	53.8	49.33	52.45	Time (Plasma): 223.11 min; Activity (Oryctolagus cuniculus): 26.6 mm2; Activity (Rattus norvegicus [15]): 12.11 mg; EC50 (PC-12 [16]): 31.6 µM; EC50 (PC-12 [17]): 92.3 µM
CC1(C)N(O)C(c2ccc(O)cc2)=[N+]([O-])C1(C)C	> 200	> 200	73.1	99.2	> 200	26.1	52.45	6.8	49.28	38.9	50.39	54	49.01	53.04	EC50 (PC-12 [18]): 56.9 µM; EC50 (PC-12 [16]): 49.1 µM; EC50 (PC-12 [17]): 40 µM
CC1(C)N(O)C(c2ccco2)=[N+]([O-])C1(C)C	30	15	20.2	44.4	18	1.6	–	–	–	–	–	–	–	–	–
CC1(C)N(O)C(C(=O)O)=[N+]([O-])C1(C)C	18	2	25	34.3	2.5	1.7	–	–	–	–	–	–	–	–	–
CC(C)[C@H](NC(=O)[C@H](CC(=O)O)NC(=O)CNC(=O)[C@@H](N)CCCNC(=N)NC(=O)COc1ccc(C2=[N+]([O-])C(C)(C)C(C)(C)N2O)cc1)C(=O)O (H-R(X2)GDV-OH)	–	–	72.8	96.6	–	26.2	32.8	4.18	50.2	26.11	39.6	50.26	16.38	19.88	EC50 (PC-12 [18]): 102 µM; EC50 (PC-12 [16]): 32.8 µM; EC50 (PC-12 [17]): 93 µM
CC1(C)N(O)C(c2ccc(OCCNC(=O)C[C@H](NC(=O)CNC(=O)[C@@H](N)CCCNC(=N)N)C(=O)N[C@@H](CO)C(=O)O)cc2)=[N+]([O-])C1(C)C (H-RGD(X1)S-OH)	–	–	71.3	95.9	–	24	34.33	4.08	50	25.01	39.43	51.59	16.11	21.52	EC50 (PC-12 [18]): 102 µM; EC50 (PC-12 [16]): 32 µM; EC50 (PC-12 [17]): 92.9 µM
CC(=O)Oc1ccccc1C(=O)O [ASPIRIN]	–	–	–	–	–	–	–	–	–	–	–	–	–	–	Activity (Rattus norvegicus [19]): 24.16 mg; Activity (Rattus norvegicus [20]): 4.04 mg

Reference: ChEMBL document CHEMBL1157169, “A class of novel nitronyl nitroxide labeling basic and acidic amino acids: synthesis, application for preparing ESR optionally labeling peptides, and bioactivity investigations” (Bioorg Med Chem, 2008)
